Only some compounds are listed: those with a hit (about 2.6% of all), similar ones and a draw of the others.
procasp3 activ: activators of human procaspase-3 D3A mutant, primary screen, biochemical, absorbance, PC-3 D3A mutant, single concentration | AID 463141, 2010 | actives 0.11% (n = 330,000) | recombinant procaspase-3 D3A, Ac-DEVD-pNA absorbance 405 nm | activation, % at 8.5 µM | Caspase-3 (Homo sapiens), P42574;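 active = activation above the mean of all tested compounds plus 3 SD, cut at about 21% in these data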;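 also: 0% = DMSO alone and 100% = DMSO wells spiked with extra 5 µM PC-3 D3A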
Target sequence (P42574 whole entry D9A/D28A/D175A): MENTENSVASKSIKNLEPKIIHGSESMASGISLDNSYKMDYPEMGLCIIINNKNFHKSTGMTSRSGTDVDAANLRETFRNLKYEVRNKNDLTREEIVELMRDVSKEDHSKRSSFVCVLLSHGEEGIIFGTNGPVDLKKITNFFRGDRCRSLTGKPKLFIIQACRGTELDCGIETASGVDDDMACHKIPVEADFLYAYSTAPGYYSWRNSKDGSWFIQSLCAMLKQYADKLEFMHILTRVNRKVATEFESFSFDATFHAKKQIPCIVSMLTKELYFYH
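Test system: Procaspase-3 D3A mutant; medium: Zinc-free HEPES/NaCl buffer with 0.01% Triton X-100 at pH 7.4; reagent: DEVD-pNA substrate; doses: one concentration, 8.5 µM nominal, 0.8% DMSO; times: 1 h preincubation plus 2 h reaction at 25 °C; signal: Epi-absorbance at 405 nm of released p-nitroaniline, 0 and 120 min; replicates: singlicate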
procasp7 counter: procaspase-7 activators, primary screen, counter-screen for procaspase-3 activator project, biochemical, absorbance, HTS, human; Caspase-7 (Homo sapiens), P55210; recombinant procaspase-7, Ac-DEVD-pNA absorbance 405 nm; D23A/D198A/D206A triple mutant, cannot self-cleave; scale: DMSO 0, 5 µM enzyme 100; activation, % at 8.5 µM; actives 0.093% (n = 330,000); AID 463210, 2010;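 active = percent activation above the screen-wide mean plus 3 SD, cut at about 25% in these data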
Target sequence (P55210 whole entry D23A/D198A/D206A): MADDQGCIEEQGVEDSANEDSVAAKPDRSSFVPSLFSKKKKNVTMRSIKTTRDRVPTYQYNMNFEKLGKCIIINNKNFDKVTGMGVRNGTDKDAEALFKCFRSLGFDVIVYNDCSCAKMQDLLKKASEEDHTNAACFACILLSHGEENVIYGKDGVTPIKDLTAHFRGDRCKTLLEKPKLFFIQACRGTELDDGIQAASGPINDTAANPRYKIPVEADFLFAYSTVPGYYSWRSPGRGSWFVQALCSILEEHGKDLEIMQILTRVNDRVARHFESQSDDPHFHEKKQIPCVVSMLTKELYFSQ
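Assay system – Uncleavable procaspase-7 mutant enzyme · Quantity – 2 µM procaspase-7 mutant as dispensed · Times – 1 h preincubation, 2 h reaction · Dosing – single nominal 8.5 µM compound dose, 0.8% DMSO final · Buffer or medium – Zinc-free 50 mM HEPES buffer, pH 7.4, with NaCl and Triton X-100 · Detection – Epi-absorbance of released pNA at 405 nm, two timepoints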
AHR act: AHR activators, primary screen, cell-based, luminescence, luciferase reporter, human; Aryl hydrocarbon receptor (Homo sapiens), P35869; AHR-responsive luciferase reporter cells; activation, % at 5 µM; actives 2.5% (n = 320,000); AID 2796, 2010; in the data active = activation above about 47%;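 also: 0% = vehicle wells and 100% = reference agonist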
PolyA inh: polyadenylation inhibitors in yeast reporter cells, primary screen, luminescence, S. cerevisiae; activity score, % at 12 µM; S. cerevisiae SKY197-pL101 polyadenylation reporter, beta-gal luminescence; efflux-impaired pdr1/pdr3 knockout yeast; score 100 = 6 SD above DMSO; actives 0.02% (n = 300,000); AID 1875, 2009;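 active = lowest replicate activity score at least 50, where 100 means six control SD above control mean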;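 also: yeast exposed to compound for 9 h at 30 °C; higher score means more reporter readthrough which indicates perturbed polyadenylation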
* marks the source's active call; other numbers are inactive results; / = no result given.

SMILES	procasp3 activ	procasp7 counter	AHR act	PolyA inh
COc1ccc(CC(=O)Nc2ccncc2Cl)cc1	6	4	6	-4
C=CCOc1cccc(C(=O)Nc2ncn[nH]2)c1	-2	9	58*	-15
Cc1csc(NC(=O)c2cc3c(C)nn(Cc4ccccc4Cl)c3s2)n1	1	4	47*	-19
CCC(C)(C)NS(=O)(=O)c1cc(CN2C(=O)c3cccnc3C2=O)ccc1OC	-9	-8	2	-17
Clc1ccc(C2=Nn3c(nnc3-c3n[nH]c4c3CCC4)SC2)cc1	5	8	49*	1
O=C(CNC(=O)N1CC(=O)Nc2ccccc21)Nc1nccs1	6	1	18	5
COc1ccc(CN2CC(=O)N3[C@H]4c5ccccc5OC[C@@H]4[C@H](c4ccccc4)[C@]3(C)C2=O)cc1	5	8	-1	/
O=C(CSc1nc2ccccc2[nH]1)N=Nc1c(O)[nH]c2ccccc12	5	6	53*	20
Fc1ccc(-c2csc(NC3=NCCC3)n2)cc1	-2	4	55*	-10
COc1ccc(NC(=O)Nc2c(O)ccc3ccccc23)cc1	-2	-16	67*	3
N#Cc1c(-c2cccc(Br)c2)cc(-c2cccnc2)nc1N	-8	-1	23	20
COc1c(O)ccc(/C=C(\C#N)c2nc3ccccc3[nH]2)c1[N+](=O)[O-]	10	5	50*	-1
COc1ccccc1OCC(=O)Nc1nc(C)c(C)s1	2	-8	9	-3
Cc1cccc(-c2cc3nc(C)cc(C)n3n2)c1	-1	5	43	-19
CC(=O)c1cnc2cc(-c3cccc(Br)c3)nn2c1C	3	3	25	-15
O=C(N/N=C/c1cccs1)c1cc(-c2ccc3ccccc3c2)n[nH]1	-1	12	13	3
Cc1cc(C)n2ncc(C(=O)NCc3cccnc3)c2n1	12	11	68*	-11
CCCn1c(NC(=O)c2ccccc2)nc2ccccc21	2	-1	46	-13
NC(=O)C1Cc2ccccc2CN1C(=O)c1nn(Cc2ccccc2)c(=O)c2ccccc12 (stereo not drawn)	2	-11	1	/
COc1cc(NC(=O)c2ccc(F)cc2)c(OC)cc1NC(=O)CN1CCCCC1	-2	1	40	15
CCOCCCn1c(SCC(=O)NCc2ccc3c(c2)OCO3)nc2ccccc2c1=O	-2	-13	70*	10
CCCCc1cc(=O)oc2cc(C)cc(OCC(=O)Nc3cccnc3)c12	2	-8	51*	13
CCn1nccc1C(=O)Nc1nccs1	2	6	9	/
CC(=O)Nc1ccc(N2N=C(C)C(N=Nc3ccccc3)C2=O)cc1 (stereo not drawn)	-3	-5	50*	-12
COc1ccc(CCNC(=O)c2ccc3nc[nH]c3c2)cc1	-7	17	-1	19
SMILES	procasp3 activ	procasp7 counter	AHR act	PolyA inh
Cc1ccc(-c2c(C#N)c(N)n3c(nc4ccccc43)c2C#N)cc1	5	-6	49*	-1
O=C(Cn1c(=S)[nH]c2ncccc2c1=O)NCCc1ccccc1	-4	5	57*	12
Cc1cccc(Nc2n[nH]c(C)c2[N+](=O)[O-])c1	1	-2	59*	13
CCNc1nc(NCC)n2c(SCC(=O)Nc3ccc(C)c(C)c3)nnc2n1	10	-2	7	0
COc1ccccc1CNC(=O)CN1C(=O)NC2(CCCCCCC2)C1=O	12	9	1	/
Cc1cccc(NC(=O)c2ccc3nccnc3c2)n1	-6	-1	48*	-11
O=C(/C=C/Nc1ccccc1F)c1cccs1	6	-4	57*	5
Nn1cc(-c2ccccc2)nc1SCC(=O)Nc1ccc2c(c1)OCO2	-4	-10	69*	-14
CC1CCCC(NC(=O)c2ccc3snnc3c2)C1C (stereo not drawn)	9	2	23	2
Cc1cc(=O)oc2cc(OCC(=O)N3CCOCC3)c(Cl)cc12	8	12	-4	/
COc1cc(C(=O)N/N=C(\c2ccccc2)c2ccccn2)cc(OC)c1OC	8	4	25	-30
CC(C)C[C@H](CO)Nc1nc(Nc2cccc(Cl)c2)c2ncn(C(C)C)c2n1	-2	5	19	26
CC(C)c1nc(C(N)=O)c2[nH]c(=O)n(-c3ccc(F)cc3)c2n1	5	-6	11	9
Cc1cc(NC(=O)CC2Oc3ccccc3NC2=O)ccc1Br (stereo not drawn)	1	-2	25	15
CC(C(=O)N(C)C1CCCCC1)N1CCC(C(N)=O)CC1 (stereo not drawn)	7	7	5	-11
Clc1ccc(OCc2cn3ccccc3n2)c2ncccc12	-4	1	49*	-28
CCOCCCNC(=O)c1cc2c(-c3ccc(Cl)cc3)nn(C)c2s1	2	-5	56*	20
CCCOc1ccc(-c2cc(C(=O)NCC3CCCO3)c3ccccc3n2)cc1 (stereo not drawn)	-1	11	51*	3
CC1=NN(c2ccccc2)C(=O)C1N=Nc1ccc(C)cc1 (stereo not drawn)	5	-1	9	6
CCOC(=O)c1[nH]c2ccccc2c1NC(=O)CC	10	11	60*	-1
Cc1cc(C(=O)NN=C(Cc2ccccc2)Cc2ccccc2)c(C)o1	-7	-13	58*	5
O=C(Nc1ccc(-c2nc3cc(Cl)ccc3c(=O)o2)cc1)c1ccco1	9	-11	0	-4
CCOC(=O)c1c(C)oc2c1c(CN1CCN(C(=O)OCC)CC1)c(O)c1ccccc12	5	6	50*	-16
C#CCN(Cc1ccco1)C(=O)c1ccc(OC2CCN(Cc3ccccn3)CC2)cc1	-7	0	2	-21
COc1ccc(Nc2cc(C(=O)N3CCc4ccccc4C3)c3ccccc3n2)c(OC)c1	-5	-7	55*	0
O=C(CN1C(=O)NC2(CCCCC2)C1=O)Nc1ccc2c(c1)OCCCO2	-4	-5	-1	/
CC(C)c1ccccc1OCC(=O)Nc1ccc2[nH]ncc2c1	-4	7	7	-7
Cn1c2ccccc2c2nnc(SCC(=O)Nc3cccc(O)c3)nc21	-10	-4	66*	15
COc1ccc([N+](=O)[O-])cc1NC(=O)CCS(=O)(=O)c1ccc(Br)cc1	-3	13	0	2
c1cncc(-c2nnc(SCc3nc4ccccc4[nH]3)o2)c1	-1	5	73*	3

Compound activity from PubChem BioAssay.
